Measured values from ChEMBL document CHEMBL1155338, “Antioxidant and antibacterial studies of arylazopyrazoles and arylhydrazonopyrazolones containing coumarin moiety” (2009).
Active and inactive are the calls of the source. The rule behind the calls is not given here.

Key:
Format in all cases: functional
[1] = tested on: Radical scavenging activity; experiment: Antioxidant activity assessed as DPPH radical scavenging after 30 mins; parameters: concentration or dose not given beside the values
Procedure, shortened: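 Compound in methanol mixed 1:1 with methanolic DPPH, both 0.2 mM stocks, giving 0.1 mM each final. Shaken, left 30 min, then A517 read. % scavenging = [(Ab + As) − Am]/Ab × 100, where Ab is DPPH alone, As is compound alone and Am is the mixture. Ascorbic acid reference. Three replicates, averaged.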

Bacillus subtilis = experiment: Antimicrobial activity against Bacillus subtilis NCIM 2010 after 24 hrs by disk diffusion method
Procedure, shortened: (§1)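 Disc diffusion on nutrient agar. Plates were swabbed evenly with a standard inoculum ([…] c.f.u./ml, 0.5 McFarland). 6.25 mm filter-paper discs were dry-heat sterilized (140 °C, 1 h), soaked in test compound at 250 mcg/disc, and placed on the agar. Solvent, growth and ciprofloxacin controls were included. Plates were incubated inverted 24 h at 37 °C and inhibition zones measured.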

Staphylococcus aureus = experiment: Antimicrobial activity against Staphylococcus aureus NCIM 5021 after 24 hrs by disk diffusion method; procedure, shortened: as §1

SMILES | Activity [1] | inhibition zone (IZ) (Bacillus subtilis) | inhibition zone (IZ) (Staphylococcus aureus)
O=C(O)c1cn(C2CC2)c2cc(N3CCNCC3)c(F)cc2c1=O [CIPROFLOXACIN] | inactive | 33.7 mm | 30 mm
CC1=NN(C(=O)COc2ccc3c(C)cc(=O)oc3c2)C(=O)/C1=N/Nc1ccc(C(=O)O)cc1 | inactive | inactive | inactive
Cc1nn(C(=O)COc2ccc3c(C)cc(=O)oc3c2)c(C)c1/N=N/c1cccc([N+](=O)[O-])c1 | 38% | inactive | inactive
Cc1nn(C(=O)COc2ccc3c(C)cc(=O)oc3c2)c(C)c1/N=N/c1ccc(C(=O)O)cc1 | 32% | inactive | inactive
CC1=NN(C(=O)COc2ccc3c(C)cc(=O)oc3c2)C(=O)/C1=N/Nc1ccccc1C(=O)O | 20% | 26.7 mm | 12.3 mm
Cc1ccc(/N=N/c2c(C)nn(C(=O)COc3ccc4c(C)cc(=O)oc4c3)c2C)c(C)c1 | 24% | inactive | inactive
Cc1nn(C(=O)COc2ccc3c(C)cc(=O)oc3c2)c(C)c1/N=N/c1ccccc1C(=O)O | 28% | 16.7 mm | inactive
CC1=NN(C(=O)COc2ccc3c(C)cc(=O)oc3c2)C(=O)/C1=N/Nc1ccc(Cl)cc1 | 53% | 24.3 mm | 11.3 mm
CC1=NN(C(=O)COc2ccc3c(C)cc(=O)oc3c2)C(=O)/C1=N/Nc1ccc([N+](=O)[O-])cc1 | 31% | inactive | inactive
CC1=NN(C(=O)COc2ccc3c(C)cc(=O)oc3c2)C(=O)/C1=N/Nc1cccc([N+](=O)[O-])c1 | 69% | inactive | inactive
O=C1O[C@H]([C@@H](O)CO)C(O)=C1O | 96% | inactive | inactive
Cc1nn(C(=O)COc2ccc3c(C)cc(=O)oc3c2)c(C)c1/N=N/c1ccc([N+](=O)[O-])cc1 | 32% | inactive | inactive
Cc1nn(C(=O)COc2ccc3c(C)cc(=O)oc3c2)c(C)c1/N=N/c1ccc(Cl)cc1 | 32% | inactive | inactive
CC1=NN(C(=O)COc2ccc3c(C)cc(=O)oc3c2)C(=O)/C1=N/Nc1ccc(C)cc1C | 57% | inactive | inactive
CC1=NN(C(=O)COc2ccc3c(C)cc(=O)oc3c2)C(=O)/C1=N/Nc1ccc(Br)cc1 | inactive | 14 mm | 13.7 mm
Cc1nn(C(=O)COc2ccc3c(C)cc(=O)oc3c2)c(C)c1/N=N/c1ccc(Br)cc1 | 55% | 27 mm | 12.7 mm
